# Source: PubChem BioAssay (several laboratories)
# PERK inhibitor: block of dimerizer-induced PERK translation repression, primary screen, PERK inhibitor project, CHO PERK-DD cells, SEAP luminescence, HTS; Eukaryotic translation initiation factor 2-alpha kinase 3 (Homo sapiens), Q9NZJ5; CHO PERK-DD fusion, SEAP luminescence translation reporter; inhibition, % at 5.6 µM; actives 0.17% (n = 220,000); AID 1416, 2008;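 active = inhibition above the mean inhibition of all tested compounds plus 3 SD, set separately per screening campaign, cut at about 2.9% in these data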;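 also: PERK kinase domain activated by AP20187 dimerizer at 100 nM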
# FXIIa inh: human FXIIa protease inhibitors, primary screen, biochemical, 1536-well; Coagulation factor XII (Homo sapiens), P00748; actives 0.3% (n = 220,000); purified FXIIa, Boc-QGR-AMC fluorogenic substrate, 2 h; inhibition, % at 5 µM; in the data active = inhibition above about 40%
# thrombin 1536: human alpha-thrombin inhibitors, primary screen, counter-screen for coagulation protease inhibitor project, biochemical, 1536-well, fluorogenic AMC substrate; AID 1046, 2008; Prothrombin (Homo sapiens), P00734; Boc-VPR-AMC fluorogenic substrate cleavage; actives 0.26% (n = 220,000); inhibition, % at 5 µM;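 active = inhibition at or above 40%; inactive = inhibition below 40%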
#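 Material: Human alpha-thrombin protein | Buffer or medium: pH 7.5 Tris-saline with Tween 20 | Reagent: Boc-VPR-AMC substrate, 15 µM final | Schedule: Reaction at ambient temperature | Detection: AMC fluorescence at 355 nm excitation and 460 nm emission | Evaluation: Percent inhibition scaled between no-compound controls and no-enzyme blanks | Controls: no-compound enzyme wells and no-enzyme blanks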
# Furin inhibitor: human furin inhibitors, primary screen, biochemical, fluorescence intensity | inhibition, % at 20 µM or 30 µM | actives 0.061% (n = 220,000) | purified furin, fluorogenic substrate cleavage | P09958; in the data active = inhibition above about 25%
# hK5 inh: human KLK5 protease inhibitors, primary screen, biochemical, 1536-well. actives 0.59% (n = 210,000). inhibition, % at 5 µM. Kallikrein-5 (Homo sapiens), Q9Y337. AID 873, 2007. recombinant hK5, fluorogenic AMC substrate cleavage;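 active = inhibition of 40% or more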
# Target sequence (Q9Y337 67-293 limits assumed): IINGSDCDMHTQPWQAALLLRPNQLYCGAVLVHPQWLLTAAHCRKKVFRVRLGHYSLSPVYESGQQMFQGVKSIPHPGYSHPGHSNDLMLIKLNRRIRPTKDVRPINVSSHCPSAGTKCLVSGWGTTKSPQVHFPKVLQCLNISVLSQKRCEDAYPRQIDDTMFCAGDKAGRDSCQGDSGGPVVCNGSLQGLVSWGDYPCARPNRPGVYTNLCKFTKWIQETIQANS
# FXIa inh: human FXIa protease inhibitors, primary screen, biochemical, 1536-well; inhibition, % at 5 µM; purified FXIa, Boc-Glu-Ala-Arg-AMC fluorogenic substrate; AID 798, 2007; actives 0.14% (n = 220,000); Coagulation factor XI (Homo sapiens), P03951;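 active = inhibition of at least 40%; inactive = inhibition below 40%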;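 also: fluorescence of freed AMC excited at 355 nm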
# Hits are given with their value; – = inactive; · = no result shown. Compounds with a hit are over-represented: about 1.2% of the library has one in this group of screens.
SMILES,PERK inhibitor,FXIIa inh,thrombin 1536,Furin inhibitor,hK5 inh,FXIa inh
O=C(COC(=O)c1cc(=O)[nH]c2ccccc12)Nc1cccc(S(=O)(=O)N2CCOCC2)c1,–,–,–,–,–,–
CC(C)c1nc(SCC(=O)Nc2c[nH]c(=O)[nH]c2=O)c2cnn(-c3ccccc3)c2n1,–,–,–,–,–,–
CCC(C)NC(=O)c1cn(CC)c2ccc(S(=O)(=O)N(C)C)cc2c1=O (stereo not given),–,–,–,–,–,–
CCCn1c(-c2ccc[nH]c2=O)nc2cc(C)c(C)cc21,–,–,–,–,·,–
COc1ccc(NC(=O)CSc2nc3ccccc3c(=O)n2CCCN2CCCCC2)c(OC)c1,–,–,–,–,48.7,–
N=C1C=CC=C2C1=NC1(CCCCC1)N2O,–,–,104.0,–,98.2,–
COc1ccccc1NC(=O)c1cc(S(=O)(=O)N2CCOCC2)ccc1Cl,–,–,–,29.0,–,–
Cc1ccc(NC(=O)CSc2ncc(-c3ccccc3)n2C(=O)c2ccccc2)cc1,–,–,–,–,–,–
COC(C/C=C/[C@H](O)COCc1ccccc1)OC,·,–,–,–,–,–
O=C(O)CCC(=O)Nc1nnc(C(F)(F)F)s1,–,–,–,–,43.4,–
CCOc1cc(NC(=S)NCCCN2CCOCC2)c(OCC)cc1NC(=O)c1ccc(C)cc1,–,52,–,–,41,–
CC(=O)c1ccc(N2CCN(C(=O)/C=C/c3ccc(S(=O)(=O)N4CCOCC4)cc3)CC2)cc1,–,·,–,–,–,–
COC(=O)c1c(SCC(=O)Nc2ccc(C)cc2)nc(=O)[nH]c1C,–,–,–,–,73.8,–
O=C1CC(=O)CC(c2ccccc2)C1,–,–,–,–,–,–
Nc1nnc(SCCCC(=O)c2ccccc2)s1,–,–,45.7,–,–,–
CCn1ncc(C2=NOC(C(=O)Nc3c(C)n(C)n(-c4ccccc4)c3=O)C2)c1C (stereo not given),–,–,–,–,59.8,–
CN(c1ccc(OCC(=O)OCC(=O)Nc2c(F)c(F)c(F)c(F)c2F)cc1)S(=O)(=O)c1ccc(F)cc1,–,–,–,–,–,–
O=C(Nc1nccs1)c1cc2cc(Cl)ccc2oc1=O,–,–,–,–,–,–
O=C(Cc1c[nH]c2ccccc12)NCc1ccc2c(c1)OCO2,–,–,–,–,–,–
Cc1cc(C)n(S(=O)(=O)c2cc(C)c(C)cc2C)n1,–,–,–,–,–,–
COc1ccccc1NC(=O)COC(=O)/C=C/c1ccc2c(c1)OCO2,–,–,–,–,–,–
CN1CCN(c2ccccc2NC(=O)c2cccc(OCc3ccccc3)c2)CC1,–,–,–,35.0,–,–
N#Cc1c(N)nc2c3c(sc(=N)c2c1N)NC(=O)CC3c1c(F)cccc1Cl (stereo not given),–,–,–,–,68.2,–
Cc1ccc(-n2c(SCC(=O)Nc3cc(C)on3)nc3ccccc3c2=O)cc1,–,–,–,–,–,–
Cc1ccc(S(=O)(=O)N(CC(=O)NCCC2=CCCCC2)Cc2ccccc2)cc1,–,42,–,–,–,–
SMILES,PERK inhibitor,FXIIa inh,thrombin 1536,Furin inhibitor,hK5 inh,FXIa inh
COc1ccccc1NC(=O)c1csc2c1CCCC2,–,–,–,–,63.1,–
CN1CCN(C(=O)c2ccc(C(F)(F)F)cc2)CC1,–,–,–,–,46.1,–
COc1ccc(NC(=O)CCl)cn1,–,–,–,–,–,–
CC(=O)n1nc(-c2cccc(C)c2)nc1SCC(=O)Nc1ccccc1,–,–,77,–,–,–
O=C(CCC(=O)N(CC(=O)NC1CCCCC1)Cc1cccs1)Nc1nccs1,–,–,–,–,–,–
Cc1cc(C)nc(Nc2ncc(O)n2-c2ccc(Br)cc2)n1,–,–,–,–,–,–
Cc1nc(NC(=O)c2ccc([N+](=O)[O-])cc2Cl)sc1C(=O)N(C)C,–,–,–,–,–,–
CN1CCN(c2ccccc2NC(=O)c2ccc(OCc3ccccc3)cc2)CC1,–,–,–,–,–,–
CSc1nc(O)c(C2OC(=O)c3ccccc32)c(=O)[nH]1 (stereo not given),2.9,–,–,–,–,–
Fc1ccc(C2CCCN2Cc2nc(Cc3ccccc3)no2)cc1 (stereo not given),–,–,–,–,–,–
O=C(c1ccc([N+](=O)[O-])cc1)n1nc(-c2ccccc2)nc1NCc1ccc(F)cc1,–,–,52,–,–,–
O=c1c2ccccc2nc(SCCN2CCCCC2)n1CCc1ccccc1,–,–,–,–,–,–
Clc1ccccc1Cn1nnc2c(NCCN3CCOCC3)ncnc21,–,–,–,–,–,47
CCOC(=O)C1=C(C)NC(=O)/C1=C\N(C)C,–,–,–,–,–,–
Fc1ccc(-c2nnc(SCc3cccnc3)o2)cc1,–,–,–,–,–,–
COC(=O)Cc1c(C)nc2nc(-c3ccc(C)cc3)[nH]n2c1=O,–,40,–,–,–,–
O=C(c1ccc([N+](=O)[O-])cc1)n1nc(-c2ccccc2)nc1NCc1ccccc1,–,–,87,–,–,–
CCn1c(Cc2ccccc2)nnc1SCC(=O)Nc1nccs1,–,–,–,–,–,–
COc1ccc(-c2cc(C(=O)OCC(=O)NC(C)C)c3ccccc3n2)cc1,–,–,–,–,–,–
CSc1nc(-c2ccccc2)nc(N)c1C(C)=O,–,–,–,–,45,–
CCCSc1nnc(CSc2nc(C)cc(C)n2)n1C,–,–,–,–,–,–
COc1ccc([N+](=O)[O-])cc1NCc1ccco1,–,–,–,–,–,81
Cc1c(O)ccc(/C=N/Nc2nc(-c3cccnc3)nc3ccccc23)c1O,–,–,–,–,–,–
CC(C)c1ccc(N(CC(=O)N/N=C/c2ccc(OC3CSC3)cc2)S(=O)(=O)c2ccccc2)cc1,–,–,59.2,–,–,–
O=c1[nH]c(Cc2ccccn2)nc2scc(-c3ccccc3Cl)c12,–,–,–,–,–,–
COc1cccc(CNS(=O)(=O)/C=C/c2ccc3c(c2)OCO3)c1,–,–,–,–,–,–
COc1ccc(C(=O)NCC(=O)OC2CCCCC2=O)cc1 (stereo not given),3.6,–,–,–,–,–
CCOC(=O)Cn1cc(C#N)c2cccc(CC)c21,3.3,–,–,–,–,–
CC1(C)CC(=O)C(C=Nc2ccc(Cl)cn2)=C(O)C1,–,–,–,53,–,–
